From PubChem
CYP2C9 activ: increases human cytochrome P450 2C9 activity | P11712 | recombinant CYP2C9, luciferin-H conversion, luminescence; hits give high values; factor 1 = untreated enzyme, 0 = blocked | activation factor at 5 µM | hit rate 1.4% among 96,000;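 active = activation factor of 2 or more for CYP2C9 at a 5 µM dose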
Rev-RRE block: HIV Rev-RRE protein-RNA interaction inhibition; P05866; AID 704; hit rate 0.79% among 97,000; Rev peptide-RRE RNA binding, FRET; inhibition, % at 8 µM;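 active = inhibition above the screen-wide mean plus 3 SD, cut at about 35% in these data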
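Test system: labelled RRE RNA duplex and labelled Rev peptide. Times: 5 min compound–RNA preincubation, then 15 min with peptide, 25 °C. Doses: single-dose 8 µM. Measured by: FRET, excitation 480 nm, emission 540 nm donor and 671 nm acceptor. Measure: % inhibition of FRET ratio versus controls.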
Cav3 T inh: inhibitors of human Cav3.2 T-type calcium channel; O95180; Cav3.2-expressing cells, Fluo-4 calcium fluorescence FDSS; hits give low values; B-score at 10 µM; hit rate 4% among 100,000; AID 449739;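 active = single-dose well whose peak fluorescence ratio is a statistical outlier from its plate by either plate-standardised score or position-corrected B-score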
CYP2C19 activ: activators of human cytochrome P450 2C19 | P33261 | recombinant CYP2C19, luciferin-H EGE luminescence; hits give high values; 0 = fully inhibited enzyme, 1 = untreated enzyme | activation factor at 5 µM | 96,000 tested, under 10 active | AID 1025;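 active = activation factor of at least 2 at 5 µM in the primary screen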
CYP2C19 inhib: blocks human cytochrome P450 2C19 | AID 778 | hit rate 21% among 96,000 | CYP2C19 Supersomes, luciferin-H EGE luminescence, 30 min | inhibition, % at 5 µM;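 active = CYP2C19 inhibition above a set limit at 5 µM in the primary screen, cut at about 50% in these data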
CYP2C9 inhib: inhibitors of human CYP2C9. P11712. CYP2C9 Supersomes, luciferin-H conversion, luminescence. inhibition, % at 5 µM. hit rate 20% among 96,000;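 active = blocking of liver enzyme CYP2C9 beyond about 50% at 5 µM, limit read from the data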
Of the large screens only hits and unclear results are named; the others gave an inactive call; ! = not confirmed by another sample. In the library only some 27% were active in any assay of this set; here they are far more common.

O=CN(/C=C1\Sc2ccccc2C1=O)Cc1ccccc1	CYP2C9 inhib 56.2
O=C(Cc1ccc(Cl)cc1)Nc1ccccc1N1CCOCC1	CYP2C19 inhib 84
COc1cc(OC)cc(OCC(O)Cn2ccnc2C)c1 (stereo unspecified)	none
CC(c1ccccc1)N1C(=O)c2ccccc2C1O (stereo unspecified)	CYP2C19 inhib 66
CCC(=NCc1ccco1)c1c(C(F)(F)F)[nH]n(-c2nc3ccccc3s2)c1=O	CYP2C19 inhib 64, CYP2C9 inhib 70
Cc1cc(NCC(C)C)n2ncnc2n1	none
Fc1ccc(/C=C2\CCCC3=C2Nc2ncnn2C3c2ccc(F)cc2)cc1 (stereo unspecified)	none
CCN1C(=O)/C(=C/N(C)c2ccccc2)OC1=S	CYP2C19 inhib 79, CYP2C9 inhib 53
Cc1csc(NC(=O)CSc2nnc(Cc3cccn3C)n2-c2ccc(F)cc2)n1	Cav3 T inh -5.78
CCc1ccc(S(=O)(=O)NCc2cn3ccsc3n2)s1	none (no result: Rev-RRE block)
Nc1cc(N)nc(SCC(=O)N2CCN(C(=O)c3ccco3)CC2)n1	none
Cc1cc2c(ncn2Cc2ccccc2)c(NS(C)(=O)=O)c1C	CYP2C19 inhib 54.1
COC(=O)c1ccccc1NC(=O)c1ccc(Cn2cc(Cl)cn2)o1	CYP2C19 inhib 50
CCOC(=O)C1=C(N)Oc2cc(C)n(C)c(=O)c2C1c1ccncc1 (stereo unspecified)	CYP2C19 inhib 72, CYP2C9 inhib 73 (no result: Rev-RRE block)
O=C(CSCc1ccc(Cl)cc1)c1ccco1	CYP2C19 inhib 73, CYP2C9 inhib 58 (no result: Rev-RRE block)
O=C(O)c1ccc(CSCc2ccco2)cc1	none
COc1ccc(Cc2nc(C(=O)Nc3ccc(Cl)cc3)cs2)cc1	CYP2C19 inhib 82.6, CYP2C9 inhib 89.5
Cc1cc(C)c(C#N)c(N2CCN(Cc3ccccc3)CC2)n1	CYP2C19 inhib 61.5, CYP2C9 inhib 50.1
CCCNC(=O)COC(=O)c1ccccc1OCc1ccc(Cl)cc1	CYP2C19 inhib 87, CYP2C9 inhib 78
O=C(CCCSc1ccccc1)Nc1nc(-c2ccccn2)cs1	Cav3 T inh -6.34
COc1cc(NC(=O)C2CC(=O)NC3=C2C(=O)CCC3)c(OC)cc1Cl (stereo unspecified)	none
N#CC1=C2SCN(Cc3ccccc3)CN2C(=O)CC1c1cccs1 (stereo unspecified)	CYP2C19 inhib 51, CYP2C9 inhib 60
COc1cc(-c2nnc(SCC(=O)c3cc(C)n(CC4CCCO4)c3C)o2)cc(OC)c1OC (stereo unspecified)	none
O=C(Oc1ccc(Cl)c2cccnc12)N1CCOCC1	none
COc1ccc(C(=O)COC(=O)CCn2nnc(-c3cccs3)n2)cc1	none (no result: Cav3 T inh)
Clc1cccc(CSc2nnc(-c3cccnc3)n2Cc2ccco2)c1	CYP2C19 inhib 81.3, CYP2C9 inhib 64.9
CN1C(=S)SC(C)(C)C1NO (stereo unspecified)	none
CN1/C(=C\C(=O)COC(=O)C2COc3ccccc3O2)C(C)(C)c2ccccc21 (stereo unspecified)	none
CC(C)NC(=O)Cn1cnc2c1c(=O)n(C)c(=O)n2C	none
Cc1sc2ncnc(NCC3(N4CCOCC4)CCCCC3)c2c1C	CYP2C9 inhib 60
O=C1Nc2cc(Cl)c(Cl)cc2N(O)N1c1cccc(Cl)c1	CYP2C9 inhib 52.1
CCN(C(=O)COC(=O)c1cnc(C)cn1)C1CCCCC1	none
COC(=O)c1ccc(CSc2nc(N3CCOCC3)c3c(c2C#N)CC(C)(C)OC3)o1	CYP2C19 inhib 69, CYP2C9 inhib 98
COc1ccc2nc(C)cc(SCC(=O)O)c2c1	CYP2C19 inhib 50!
O=C(Nc1ccc(SC(F)F)cc1)C1=COCCO1	none
CCN(CC)c1ccc(NC(=O)CSc2nc3ccccc3c(=O)[nH]2)cc1	none (no result: Cav3 T inh)
NC(=O)CSc1nnc(Cn2c(=O)sc3ccccc32)n1-c1cccc(Cl)c1	none
CCOC(=O)N1CCN(C(=O)COc2ccccc2Cl)CC1	none (no result: CYP2C9 activ, Rev-RRE block, CYP2C19 activ, CYP2C19 inhib, CYP2C9 inhib)
Cc1ccc(SCc2cn3c(C)csc3n2)cc1	CYP2C9 activ 2.9, CYP2C19 inhib 90
CSCCC(NC(=O)c1ccco1)C(=O)O (stereo unspecified)	none
CC(C)(C)NS(=O)(=O)c1ccc(NS(C)(=O)=O)cc1	none
Cc1ccc(S(=O)(=O)N2CCC(=O)N(CCOC(=O)Nc3ccc(F)cc3)CC2)cc1	none (no result: CYP2C9 activ, Rev-RRE block, CYP2C19 activ, CYP2C19 inhib, CYP2C9 inhib)
O=C1NC(=Nc2cccc(Cl)c2)SC1Cc1cccc(Cl)c1Cl (stereo unspecified)	none
Cc1c(N2C(=O)c3ccc4c5c(ccc(c35)C2=O)CC4)c(=O)n(-c2ccccc2)n1C	none
CC(C)NC(=O)C1CCCN(S(=O)(=O)c2cccs2)C1 (stereo unspecified)	CYP2C19 inhib 58.0
COc1cc(C(=O)N2CCN(C(=O)c3ccco3)CC2)cc(OC)c1OC	none
CCOC(=O)Cc1nnc(NC(=O)COc2ccc(OC)cc2)s1	CYP2C9 inhib 61
CC1=CC(C)(C)N2C(=O)C3(C(C#N)=C(N)OC4=C3C(=O)CC(C)(C)C4)c3cc(C)cc1c32 (stereo unspecified)	none
COc1cccc(C(=O)Nc2ccc(F)c(F)c2F)c1	CYP2C19 inhib 54.2
Cc1cccc(C)c1OCC(=O)N1CC2(C)CC1CC(C)(C)C2 (stereo unspecified)	CYP2C19 inhib 61
CCCCC(C(=O)NC1CCCC1)N(Cc1ccco1)C(=O)Cn1nnc(-c2ccc(F)cc2)n1 (stereo unspecified)	CYP2C19 inhib 92, CYP2C9 inhib 92
COc1ccc(OC)c(Nc2cc(C)nc3ccccc23)c1	CYP2C19 inhib 56
CCc1nnc(NC(=O)CSc2nnc(-c3cc4ccccc4cc3O)n2CCOC)s1	CYP2C9 inhib 54
O=C(CCc1ccccc1)Nc1cc(Cl)ccc1O	CYP2C19 inhib 99, CYP2C9 inhib 88
O=C1C(N2CCOCC2)=C(n2nnc3ccccc32)C(=O)c2ccccc21	CYP2C19 inhib 100, CYP2C9 inhib 90
COc1ccccc1CNc1nc2nc(C)cc(=O)n2[nH]1	none
COc1ccc(C(=O)/C=C/Nc2ccc([N+](=O)[O-])cc2C)cc1OC	CYP2C19 inhib 60
COc1ccc(OC)c(NC(=O)Cn2cccc2)c1	none
O=c1c2ccccc2ncn1CCCSc1ccccc1	CYP2C19 inhib 78
CCN1C(=O)N[C@@H](c2cccc(C(F)(F)F)c2)[C@@H](C(=O)OC)[C@H]1C	none (no result: CYP2C9 activ, Rev-RRE block, CYP2C19 activ, CYP2C19 inhib, CYP2C9 inhib)
Cc1nonc1NCn1nnc2ccccc21	none
O=C(Nc1ccc2c(c1)OCO2)c1ccc(COc2ccc3c(c2)CCC3)o1	none
CCc1cccc(OCCCN2C(=O)NC(C)(C)C2=O)c1	CYP2C19 inhib 92, CYP2C9 inhib 60
O=C(N/N=C/c1cc2ccccc2nc1Cl)/C(=C/c1cccs1)NC(=O)c1ccccc1	Cav3 T inh -5.9, CYP2C19 inhib 80
COC(=O)c1ccc(CSc2nnnn2Cc2ccccc2)cc1	CYP2C9 inhib 78.2
COc1ccccc1NC(=O)Oc1ccc(NC(=O)c2ccco2)cc1	none
